Blank lines part the entries; values can stand above or below the compound they belong to.
Legend:
[1] = Area under curve of acid 2a was determined by HPLC at a dosage of 54.5 mg/kg administered intragastrically by gavage method in dog; assay type: ADME, organism-based; design: dose 54.5 mg/kg, route intragastric; details: in vivo, po
Method in brief: (§1)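 Six female dogs, 7–12 kg, three per group, fasted 18 h. Prodrug ester given intragastrically as aqueous solution (2 mL/kg) by gavage or in gelatin capsule. Blood (3.5 mL) drawn via femoral vein catheter at 0.5, 1, 1.5, 2, 3, 5, 8, 13, 24 and 48 h, kept on ice, centrifuged, plasma stored at –20 °C. Acid measured in plasma by HPLC; AUC by trapezoidal method, extrapolated to infinity and back to zero.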

[2] = test system: Canis familiaris; test: Area under curve of acid 2a was determined by HPLC at a dosage of 5.45 mg/kg administered intragastrically by capsule method in dog; assay type: ADME, organism-based, Canis lupus familiaris; design: dose 5.45 mg/kg, route intragastric; details: in vivo, po; method in brief: as §1
[3] = test system: Canis familiaris; test: Area under curve of acid 2a was determined by HPLC at a dosage of 54.5 mg/kg administered intragastrically by capsule method in dog; assay type: ADME, organism-based, Canis lupus familiaris; design: dose 54.5 mg/kg, route intragastric; details: in vivo, po; method in brief: as §1
[4] = test system: Canis familiaris; test: Duration of action to obtain >20% ex vivo collagen induced platelet aggregation was reported, after 10 mg/kg (post-ig) into dogs.; assay type: functional, Canis lupus familiaris
Method in brief: (§2)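 Ester prodrugs dosed orally by capsule to conscious beagle dogs (n = 2). Citrated cephalic-vein blood (2 mL) drawn before and at set times after dosing for 24 h or until back to baseline. PRP made by spinning at 260g for 6 min. Aggregation induced with equine tendon collagen (final 33 μg/mL) at 37 °C and followed for 3 min. Duration is the time with >20% inhibition versus predose control.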

[5] = test system: Canis familiaris; test: Area under curve of acid 2a was determined by HPLC at a dosage of 5.45 mg/kg administered intragastrically by gavage method in dog; assay type: ADME, organism-based, Canis lupus familiaris; design: dose 5.45 mg/kg, route intragastric; details: in vivo, po; method in brief: as §1
[6] = test system: Canis familiaris; test: Duration of action to obtain >20% ex vivo collagen induced platelet aggregation was reported, after 20 mg/kg (post-ig) into dogs.; assay type: functional, Canis lupus familiaris; method in brief: as §2
[7] = test system: Canis familiaris; test: Duration of action to obtain >20% ex vivo collagen induced platelet aggregation was reported, after 20 mg/kg (post-ig) into dogs; duration of time >3, <6; assay type: functional, Canis lupus familiaris; method in brief: as §2
[8] = test system: Canis familiaris; test: Duration of action to obtain >20% ex vivo collagen induced platelet aggregation was reported, after […] 5 mg/kg orally (post-ig) into dogs.; assay type: functional, Canis lupus familiaris; details: route oral; method in brief: as §2
[9] = test system: Canis familiaris; test: Duration of action to obtain >20% ex vivo collagen induced platelet aggregation was reported, after 5 mg/kg (post-ig) into dogs.; assay type: functional, Canis lupus familiaris; method in brief: as §2
[10] = Area under curve was determined by HPLC at a dosage of 2.27 mg/kg administered intravenously by bolus method in dog; assay type: ADME, organism-based, Canis lupus familiaris; design: dose 2.27 mg/kg, route intravenous; details: in vivo, iv
Method in brief: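 Female dogs (7–12 kg, n = 3), fasted 18 h. Aqueous saline solution injected into a radial vein (0.5 mL/kg) over 2–3 min. Femoral vein blood (3.5 mL) taken at 0.25, 0.5, 1, 2, 3, 5, 8, 13 and 24 h, put on ice, centrifuged, plasma held at –20 °C. Acid level in plasma measured by HPLC; AUC by trapezoidal method extrapolated to infinity and back to zero.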

[11] = test system: Canis familiaris; test: Duration of action to obtain >20% ex vivo collagen induced platelet aggregation was reported, after 20 mg/kg (post-ig) into dogs; duration of time >6, <24; assay type: functional, Canis lupus familiaris; method in brief: as §2
[12] = test system: Canis familiaris; test: Duration of action to obtain >20% ex vivo collagen induced platelet aggregation was reported, after 10 mg/kg (post-ig) into dogs; duration of time >6, <24; assay type: functional, Canis lupus familiaris; method in brief: as §2
[13] = test system: Canis familiaris; test: Duration of action to obtain >20% ex vivo collagen induced platelet aggregation was reported, after 20 mg/kg (post-ig) into dogs; Duration of time >6, < 24; assay type: functional, Canis lupus familiaris; method in brief: as §2

- AUC [1]: 31700 ng·h/mL
- AUC [2]: 2660 ng·h/mL
- AUC [3]: 31200 ng·h/mL
- AUC [5]: 2730 ng·h/mL
SMILES: C#C[C@H](CC(=O)OCC)NC(=O)CCC(=O)Nc1ccc(C(=N)N)cc1 [XEMILOFIBAN]
- Duration time [4]: >24 h

SMILES: CCOC(=O)CC(C)NC(=O)CCC(=O)Nc1ccc(C(=N)N)cc1 (stereo not drawn)
- Duration time [6]: >30 h

SMILES: CCOC(=O)CC(Cc1ccccc1)NC(=O)CCCCc1ccc(C(=N)N)cc1 (stereo not drawn)
- Duration time [7]: >3 h

SMILES: CCOC(=O)CC(NC(=O)CCC(=O)Nc1ccc(C(=N)N)cc1)c1ccc2c(c1)OCO2 (stereo not drawn)
- Duration time [8]: >24 h

SMILES: CCOC(=O)CC(NC(=O)CCC(=O)Nc1ccc(C(=N)N)cc1)c1ccc(OCC)nc1 (stereo not drawn)
- Duration time [9]: <6 h

- AUC [10]: 2490 ng·h/mL
SMILES: C#C[C@H](CC(=O)O)NC(=O)CCC(=O)Nc1ccc(C(=N)N)cc1

SMILES: CCOC(=O)CC(C)NC(=O)CCCCc1ccc(C(=N)N)cc1 (stereo not drawn)
- Duration time [11]: >6 h

SMILES: CCOC(=O)CC(NC(=O)CCCCc1ccc(C(=N)N)cc1)c1ccccc1 (stereo not drawn)
- Duration time [12]: >6 h

SMILES: C=CC(CC(=O)OCC)NC(=O)CCC(=O)Nc1ccc(C(=N)N)cc1 (stereo not drawn)
- Duration time [6]: >24 h

SMILES: CCOC(=O)CC(Cc1ccccc1)NC(=O)CCC(=O)Nc1ccc(C(=N)N)cc1 (stereo not drawn)
- Duration time [11]: >6 h

SMILES: CCOC(=O)CC(NC(=O)CCC(=O)Nc1ccc(C(=N)N)cc1)c1cnc2ccccc2c1 (stereo not drawn)
- Duration time [9]: <6 h

SMILES: CCOC(=O)CC(NC(=O)CCC(=O)Nc1ccc(C(=N)N)cc1)c1ccccc1 (stereo not drawn)
- Duration time [13]: >6 h

SMILES: CCOC(=O)CC(NC(=O)CCC(=O)Nc1ccc(C(=N)N)cc1)c1cccnc1 (stereo not drawn)
- Duration time [9]: >6 h
- Duration time [4]: >24 h
